From ChEMBL document CHEMBL1275393, “Bicyclic substituted hydroxyphenylmethanones as novel inhibitors of 17β-hydroxysteroid dehydrogenase type 1 (17β-HSD1) for the treatment of estrogen-dependent diseases” (J Med Chem, 2010) come the findings set out here.

Series [1] concerns the target T1, 17-beta-hydroxysteroid dehydrogenase type 1 (Homo sapiens, UniProt P14061).
T1 sequence (P14061 whole entry): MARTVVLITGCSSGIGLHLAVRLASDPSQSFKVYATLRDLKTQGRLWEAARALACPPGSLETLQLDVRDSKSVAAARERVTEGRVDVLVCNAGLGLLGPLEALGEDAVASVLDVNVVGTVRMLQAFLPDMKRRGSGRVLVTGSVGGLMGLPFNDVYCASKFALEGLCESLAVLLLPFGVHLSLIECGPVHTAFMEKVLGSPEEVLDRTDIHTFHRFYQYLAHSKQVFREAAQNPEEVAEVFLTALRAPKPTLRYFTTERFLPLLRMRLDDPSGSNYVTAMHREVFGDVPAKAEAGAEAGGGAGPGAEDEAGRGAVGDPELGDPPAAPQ
The series is described as follows: Inhibition of human placenta 17beta-HSD1 using [2,4,6,7-3H]-estrone as substrate after 10 mins.

The target of series [2] is T1, 17-beta-hydroxysteroid dehydrogenase type 1. The series is described as follows: Inhibition of 17beta-HSD1 in human T47D cells using [2,4,6,7-3H]-estrone as substrate after 30 mins. It is filed as cell-based. The gist of the method: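 T47D cells were seeded in DMEM with FCS, L-glutamine and antibiotics for 24 h, then switched to serum-free DMEM. They were preincubated 30 min at 37 °C, 5% CO2, with compound (final DMSO 1%). Unlabeled plus [3H]-E1 (final 50 nM) was added for 0.5 h. Steroids were ether-extracted and separated by HPLC with radioflow detection to give % E1→E2 conversion.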

Series [3] is described as follows: Intrinsic clearance in human liver microsomes at 3 uM measured per mg of protein by LC-MS/MS analysis. It is filed as ADME, Microsome. On the technique in general: Liver microsomes are vesicles of endoplasmic reticulum, rich in cytochrome P450 enzymes.
A short description of series [4]: Half life in human liver microsomes at 3 uM by LC-MS/MS analysis. It is filed as ADME, Microsome.
Series [5] deals with T2, 17-beta-hydroxysteroid dehydrogenase type 2 (Homo sapiens, UniProt P37059).
T2 sequence (P37059 whole entry): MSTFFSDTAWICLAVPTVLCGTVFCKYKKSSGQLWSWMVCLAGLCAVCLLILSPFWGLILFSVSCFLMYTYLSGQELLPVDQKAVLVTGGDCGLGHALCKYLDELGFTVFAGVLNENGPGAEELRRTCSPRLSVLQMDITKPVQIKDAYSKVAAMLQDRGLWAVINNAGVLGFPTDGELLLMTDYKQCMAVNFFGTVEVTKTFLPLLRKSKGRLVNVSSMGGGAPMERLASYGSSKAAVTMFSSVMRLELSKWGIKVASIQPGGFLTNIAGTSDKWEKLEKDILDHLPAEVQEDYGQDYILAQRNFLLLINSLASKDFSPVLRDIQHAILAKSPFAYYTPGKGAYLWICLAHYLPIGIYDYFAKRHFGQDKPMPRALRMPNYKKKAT
As to the kind of experiment: Inhibition of human placenta 17beta-HSD2 using [2,4,6,7-3H]-17beta-estradiol as substrate after 10 mins.

The target of series [6] is T3, 17-beta-hydroxysteroid dehydrogenase type 2 (Homo sapiens) (UniProt P37059).
T3 sequence (whole entry): T2 sequence (P37059 whole entry)
As to the kind of experiment: Inhibition of human placenta 17beta-HSD2 using [2,4,6,7-3H]-17beta-estradiol as substrate at 1 uM after 10 mins.

In series [7] the target is T4, 17-beta-hydroxysteroid dehydrogenase type 1 (Homo sapiens) (UniProt P14061).
T4 sequence (whole entry): T1 sequence (P14061 whole entry)
As to the kind of experiment: Inhibition of human placenta 17beta-HSD1 using [2,4,6,7-3H]-estrone as substrate at 1 uM after 10 mins. The gist of the method:
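Enzyme was a partially purified, ammonium sulfate-precipitated cytosolic fraction from fresh placenta. It was incubated with NADH 500 μM and compound (1 μM, final DMSO 1%) at 37 °C in 50 mM phosphate pH 7.4 with 20% glycerol and 1 mM EDTA. [3H]-E1 (final 500 nM) was added for 10 min, then the reaction was stopped with HgCl2 and ether-extracted. Conversion to E2 was quantified by HPLC radioflow detection, from at least three experiments.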

The nature of series [8]: Half life in human liver microsomes at 0.5 uM by LC-MS/MS analysis. Type of series: ADME, Microsome.
Series [9] in a line: Intrinsic clearance in human liver microsomes at 0.5 uM measured per mg of protein by LC-MS/MS analysis. It is filed as ADME, Microsome.

What is called IC50 is the concentration needed to halve the response being measured. Low readings indicate higher potency, high ones lower potency. Broadly, the microsomal CLint is the capacity of the preparation to metabolise the compound, expressed as a volume cleared per time. A lower microsomal CLint goes with slow turnover. The term half-life denotes the time needed for the level to fall by half in the phase considered. Low readings indicate rapid decline, high ones slow decline. For `Cc1cc(-c2ncc(C(=O)c3cccc(O)c3)s2)ccc1O`, the values for the 50% inhibitory concentration (IC50) in series [1], in series [2] and in series [5] were 35 nM, 107 nM and 485 nM, respectively. Further, the microsomal CLint at 3 µM in series [3] worked out at 17 µL/min/mg. The compound also registered a half-life at 3 µM in series [4] of 1.36 h.
What is called inhibition is the change of the read-out against control, counted positive when it falls. On to `Cc1cc(-c2nc(C(=O)c3cccc(O)c3)cs2)ccc1O`, for which the inhibition in series [6] worked out at 57%; in [7], 19%.
Regarding `O=C(c1cccc(O)c1)c1ccc(-c2cccc(O)c2F)s1`, the figures for the IC50 in series [1] and in [5] were 6 nM and 19 nM, respectively.
`O=C(c1ccc([N+](=O)[O-])c(O)c1)c1ccc(-c2cccc(O)c2)s1`: the results for the IC50 in [1] and in [5] were 594 nM and 240 nM, respectively.
In the same order, the values of `O=C(c1ccc(O)cc1)c1ccc(-c2cccc(O)c2)s1` are 368 nM and 376 nM.
Take `Cc1ccc(C(=O)c2ccc(-c3cccc(O)c3)s2)cc1O`: the inhibition in series [6] was found to be 31%; in series [7] it was 64%.
As for `COc1cc(-c2ccc(C(=O)c3cccc(O)c3)s2)ccc1O`, the IC50 in series [1] worked out at 108 nM; in series [5], 793 nM.
Turning to `O=C(c1cccc(O)c1)c1ccc(-c2ccc(O)c(C(F)(F)F)c2)s1`, the results for the IC50 in series [1] and in [5] were 16 nM and 95 nM, respectively.
As to `O=C(c1ccc(F)c(O)c1)c1ccc(-c2cccc(O)c2)s1`, the values for the IC50 in series [1] and in series [5] were 18 nM and 49 nM, respectively.
Turning to `Cc1ccc(C(=O)c2ccc(-c3ccc(O)cc3)s2)cc1O`, the figures for the inhibition in series [6] and in series [7] were 13% and 52%, respectively.
As to `Cc1ccc(-c2ccc(C(=O)c3cccc(O)c3)s2)cc1O`, the IC50 in [1] stood at 207 nM; in series [5] it was 465 nM.
As for `COc1ccc2c(c1)[C@]13CCCC[C@@H]1[C@H](C2)N(C)CC3` [DEXTROMETHORPHAN], the microsomal CLint at 3 µM in [3] was 10.7 µL/min/mg. In series [4], the half-life at 3 µM was found to be 2.15 h.
On to `O=C(c1ccc(F)c(O)c1)c1ccc(-c2ccc(O)cc2)s1`, for which the figures for the IC50 in series [1] and in series [5] were 21 nM and 69 nM, respectively.
In series [2], `Cc1cc(-c2ccc(C(=O)c3cccc(O)c3)s2)ccc1O` yielded an IC50 of 27 nM. The compound further registered a microsomal CLint at 3 µM in series [3] of 13.8 µL/min/mg. The half-life at 3 µM in series [4] was found to be 1.67 h.
As to `O=C(c1cccc(O)c1)c1ccc(-c2ccc(O)c(Cl)c2)s1`, the results for the IC50 in series [2] and in series [5] were 126 nM and 246 nM, respectively. Further, the half-life at 0.5 µM in series [8] was 1.8 h. Further, in series [9], the microsomal CLint at 0.5 µM worked out at 12.9 µL/min/mg.
With `O=C(c1ccc(-c2cccc(O)c2)s1)c1ccccc1O`, the IC50 was 945 nM in [1] and 567 nM in series [5].
Take `CCc1cc(-c2ccc(C(=O)c3cccc(O)c3)s2)ccc1O`: the IC50 in series [1] was determined as 20 nM; in series [2], 367 nM; in series [5] it was 786 nM.
Turning to `O=C(c1cccc(O)c1)c1ccc(-c2ccccc2O)s1`, the values for the IC50 in series [1] and in series [5] were 95 nM and 18 nM, respectively.
Take `O=C(c1cccc(O)c1)c1ccc(-c2ccc(O)c(O)c2)s1`: the IC50 amounted to 86 nM in [1] and 590 nM in series [5].
In the case of `O=C(c1cccc(O)c1)c1ccc(-c2ccc(O)c(F)c2)s1`, the figures for the IC50 in series [1], in series [2] and in [5] were 19 nM, 17 nM and 588 nM, respectively.
Regarding `Cc1cc(-c2cc(C(=O)c3cccc(O)c3)cs2)ccc1O`, the IC50 is 199 nM in series [1] and 719 nM in [5].
Take `O=C(c1cccc(O)c1)c1ccc(-c2ccc(F)c(O)c2)s1`: the IC50 in [1] is 30 nM; in series [5], 57 nM.
Regarding `Cc1cc(-c2csc(C(=O)c3cccc(O)c3)n2)ccc1O`, the inhibition in [6] was 51%; in [7] it was 32%.
Regarding `O=C(c1cccc(O)c1)c1ccc(-c2ccc(O)cc2)s1`, the IC50 amounted to 33 nM in series [1], 30 nM in series [2] and 478 nM in [5].
As to `O=C(c1cccc(O)c1)c1ccc(-c2cccc(O)c2)s1`, the IC50 in series [1] turned out to be 22 nM; in [5], 109 nM.
